Measured values published in ChEMBL document CHEMBL4342506 (ACS Med Chem Lett, 2020).
The source made the active and inactive calls. No cut-off for these calls is given here.

How the values were obtained:
Neutrophil elastase = target: T1, Neutrophil elastase (Homo sapiens, UniProt P08246); experiment: Inhibition of human neutrophil elastase using N-(OMe-succinyl)-Ala-Ala-Pro-Val-p-nitroanilide as substrate incubated for 15 mins followed by substrate addition and measured for every 30 sec for 30 mins by spectrophotometry
T1 sequence (P08246 whole entry): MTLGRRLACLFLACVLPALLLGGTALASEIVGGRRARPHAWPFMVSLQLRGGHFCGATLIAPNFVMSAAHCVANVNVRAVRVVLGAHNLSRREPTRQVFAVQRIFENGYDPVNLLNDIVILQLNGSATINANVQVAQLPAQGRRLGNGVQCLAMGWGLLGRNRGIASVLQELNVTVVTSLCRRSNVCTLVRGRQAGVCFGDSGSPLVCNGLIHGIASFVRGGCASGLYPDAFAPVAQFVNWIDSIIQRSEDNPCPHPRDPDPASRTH

BEAS-2B [1] = experiment: Cytoprotective activity in human BEAS2B cells assessed as reduction in HNE-induced cell death incubated for 24 hrs by MTT assay; assay type: functional, cell-based
How it was run: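 BEAS-2B bronchial epithelial cells were cotreated with compound and 100 nM HNE for 24 h, and viability was read with MTT reagent.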

BEAS-2B [2] = experiment: Upregulation of IL-1beta in human BEAS2B cells incubated for 3 hrs by RT-qPCR analysis
[3] = Stability in human serum at 200 uM incubated for 24 hrs by HPLC-MS analysis; assay type: ADME, cell-free
How it was run: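 Compound was incubated in human serum at 37 °C and followed over 24 h.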

[4] = Metabolic stability in human liver microsomes at 200 uM incubated for 24 hrs by HPLC-MS analysis; assay type: ADME, Microsome
How it was run: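 Compound was incubated with pooled human liver microsomes without NADPH for up to 24 h to assess NADPH-independent metabolism; mean ± SD, n = 3.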

[5] = Metabolic stability in human liver microsome assessed as half life at 200 uM in presence of NADPH incubated for 24 hrs by HPLC-MS analysis; assay type: ADME; details: liver microsomes

Row | Compound | IC50 (Neutrophil elastase) | Stability [3] | Stability [4] | half-life at 200 µM [5] | EC50 (BEAS-2B [1]) | Activity (BEAS-2B [2])
1 | C/C=C1\NC(=O)[C@@H](NC(=O)[C@H](CCC(N)=O)NC(=O)CCCCC)[C@@H](C)OC(=O)[C@H](C(C)C)NC(=O)[C@H](Cc2ccc(O)cc2)N(C)C(=O)[C@H](Cc2ccccc2)N2C(=O)[C@H](CC[C@H]2O)NC1=O [LYNGBYASTATIN 7] | – | Stable | Stable | 2 h | 20 nM | Active
2 | C/C=C1\NC(=O)[C@@H](NC(=O)OC(C)(C)C)[C@@H](C)OC(=O)[C@H](C(C)C)NC(=O)[C@H](Cc2ccc(O)cc2)N(C)C(=O)[C@H](Cc2ccccc2)N2C(=O)[C@H](CC[C@H]2O)NC1=O | > 10000 nM | – | – | – | – | –
3 | C/C=C1\NC(=O)[C@@H](NC(C)=O)[C@@H](C)OC(=O)[C@H](C(C)C)NC(=O)[C@H](Cc2ccc(O)cc2)N(C)C(=O)[C@H](Cc2ccccc2)N2C(=O)[C@H](CC[C@H]2O)NC1=O | 10000 nM | – | – | – | – | –

More lines, main results first:

Row | IC50 (Neutrophil elastase) | Stability [3] | Stability [4] | half-life at 200 µM [5] | Compound | EC50 (BEAS-2B [1]) | Activity (BEAS-2B [2])
4 | 103 nM | – | – | – | C/C=C1\NC(=O)[C@@H](NC(=O)[C@H](CCC(N)=O)NC(=O)CC2CCCCC2)[C@@H](C)OC(=O)[C@H](C(C)C)NC(=O)[C@H](Cc2ccc(O)cc2)N(C)C(=O)[C@H](Cc2ccccc2)N2C(=O)[C@H](CC[C@H]2O)NC1=O | 91 nM | Active
5 | 197 nM | – | – | – | C/C=C1\NC(=O)[C@@H](NC(=O)[C@H](CCC(N)=O)NC(=O)CN2CCOCC2)[C@@H](C)OC(=O)[C@H](C(C)C)NC(=O)[C@H](Cc2ccc(O)cc2)N(C)C(=O)[C@H](Cc2ccccc2)N2C(=O)[C@H](CC[C@H]2O)NC1=O | 185 nM | inactive
